In data set [1] the test system is Rattus norvegicus. The data set can be described thus: Antiinflammatory activity in Wistar rat assessed as inhibition of carrageenan-induced paw edema at 50 mg/kg, po administered 1 hr prior to carrageenan challenge measured 3 hrs post-carrageenan injection. Format: functional. An outline of the steps: (§1)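 Female Carworth Wistar rats (120-150 g), ten per group, are fasted 12-16 h with water allowed. Compounds are given orally as an aqueous Tween 80 suspension (10 ml/kg); controls get vehicle. After 1 h, 0.1 ml of 1% carrageenan is injected subplantar into the left hind paw. Paw volume is read by mercury displacement before and 3 h after injection. Result is % edema difference versus control.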

For a further data set, the system named is Mus musculus. Kind of data set: Analgesic activity in po dosed CD-1 mouse assessed as inhibition of phenylquinone-induced writhing administered prior to phenylquinone challenge measured 5 mins after phenylquinone injection. Format: functional. To be noted: CD-1, po. An outline of the steps: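 Male CD-1 Charles River mice (18-24 g), fed ad libitum, are dosed orally with drug as an aqueous suspension with Tween 80 (10 ml/kg); controls get vehicle. Phenylquinone (0.125% in 5% aqueous ethanol) is given ip at 10 ml/kg at the peak-activity time. Writhes are counted for 10 min, starting 5 min post-injection. Ten mice per group, four doses. Result is % inhibition of writhes versus control; ED50 by Litchfield-Wilcoxon.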

The test system of data set [2] is Rattus norvegicus. Kind of data set: Antiinflammatory activity in po dosed Wistar rat assessed as inhibition of carrageenan-induced paw edema administered 1 hr prior to carrageenan challenge measured 3 hrs post-carrageenan injection. Format: functional. Summed up:
as §1

In data set [3] the test system is Rattus norvegicus. The data set can be described thus: Antiinflammatory activity against Mycobacterium butyricum adjuvant-induced polyarthritis in po dosed Lewis albino rat assessed as decrease in adjuvant treated paw edema administered daily for 21 days […]. It is filed as functional. An outline of the steps: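 Female Charles River-Lewis albino rats (150-170 g), ten per group, housed individually. Heat-killed Mycobacterium butyricum in paraffin oil (0.5 mg/0.1 ml) is injected into the left hind paw. Oral dosing starts the day before adjuvant and continues daily for 21 days, using a Tween 80 aqueous suspension. Paw volume is measured by mercury displacement from injection day onward. ED50 by Litchfield-Wilcoxon, with 95% confidence limits.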

A short description of data set [4]: Ulcerogenicity in po dosed Wistar rat assessed as induction of gastric irritation. It is filed as toxicity, organism-based, Stomach. The settings on record: in vivo, read-out: ID50 (the source's name). An outline of the steps:
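Groups of eight male Wistar rats (150-175 g) are fasted 48 h with water allowed, then dosed orally (10 ml/kg); controls get vehicle. Rats are killed at 3, 5 and 7 h post-dose, and stomach and intestines are examined for erosion, ulcer or perforation. ID50 is the dose causing irritation in 50% of animals.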

The subject of data set [5] is Rattus norvegicus. Kind of data set: Antiinflammatory activity against Mycobacterium butyricum adjuvant-induced polyarthritis in po dosed Lewis albino rat assessed as decrease in non-injected paw edema administered daily for 21 days […]. It is filed as functional. Summed up:
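Female Charles River-Lewis albino rats, 150-170 g, groups of ten, housed singly; heat-killed dry Mycobacterium butyricum in white paraffin oil (0.5 mg/0.1 ml) injected into left hind paw. Oral dosing as aqueous suspension with Tween 80 (10 ml/kg), starting the day before adjuvant and daily for 21 days; vehicle controls. Paw volume by mercury displacement from injection day onward; ED50 by Litchfield-Wilcoxon with 95% confidence limits.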

The nature of data set [6]: Therapeutic ratio of ID50 for ulcerogenicity in Wistar rat to ED50 for antiinflammatory activity against Mycobacterium butyricum adjuvant-induced polyarthritis in Lewis albino rat adjuvant treated paw. It is filed as ADME. The settings on record: in vivo, read-out: TI. An outline of the steps: (§2)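 Ratio of the gastric irritation ID50 (oral dose, Wistar rats, lesions scored as irritation in 50% of animals) to the adjuvant polyarthritis ED50 (Lewis rats, 21-day oral dosing). The ED50 is taken from the adjuvant-injected paw or the noninjected paw, with paw volume measured by mercury displacement.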

A short description of data set [7]: Therapeutic ratio of ID50 for ulcerogenicity in Wistar rat to ED50 for antiinflammatory activity against Mycobacterium butyricum adjuvant-induced polyarthritis in Lewis albino rat non-injected paw. Format: ADME. To be noted: in vivo, read-out: TI. An outline of the steps: as §2

Each structure is given as a SMILES string.

As to `O=C(O)Cc1ccc2c(c1)C(=O)c1ccccc1CS2`, in the data set with Rattus norvegicus [1], the inhibition in vivo at 50 mg/kg came to 42.7%. On to `NC(=O)Cc1ccc2c(c1)C(=O)c1ccccc1CO2`, for which the ED50 in the data set on Mus musculus and in the data set with Rattus norvegicus [2] was greater than 100 mg/kg each time. Turning to `O=C(O)Cc1ccc2c(c1)Cc1ccccc1CO2`, the ED50 with Rattus norvegicus [2] was found to be 200 mg/kg. Consider `COC(=O)Cc1ccc2c(c1)C(=O)c1ccccc1CO2`, for which the ED50 in the data set on Mus musculus came out at 26.6 mg/kg; with Rattus norvegicus [2] it was 31 mg/kg. For `CCOC(=O)Cc1ccc2c(c1)C(=O)c1ccccc1CO2`, the ED50 was greater than 50 mg/kg with Mus musculus and 6.85 mg/kg in the data set with Rattus norvegicus [2].

`O=C(O)Cc1ccc2c(c1)C(=O)c1ccc(Cl)cc1CO2`: the ED50 is 34.3 mg/kg with Mus musculus and 26.5 mg/kg in the data set with Rattus norvegicus [2]. In the case of `COc1ccc2c(c1)COc1ccc(CC(=O)O)cc1C2=O`, the ED50 with Mus musculus is greater than 50 mg/kg; in the data set on Rattus norvegicus [2], 58.6 mg/kg. As to `O=C(O)Cc1ccc2c(c1)C(=O)c1cc(Cl)ccc1CO2`, the ED50 with Mus musculus and in the data set on Rattus norvegicus [2] was greater than 50 mg/kg in each case. `CCCOC(=O)Cc1ccc2c(c1)C(=O)c1ccccc1CO2`: the ED50 in the data set with Mus musculus turned out to be 16.7 mg/kg; in the data set with Rattus norvegicus [2], 3.55 mg/kg. Take `CC(C)OC(=O)Cc1ccc2c(c1)C(=O)c1ccccc1CO2`: the ED50 was less than 50 mg/kg with Mus musculus and 6.84 mg/kg in the data set on Rattus norvegicus [2].

Regarding `CCCCOC(=O)Cc1ccc2c(c1)C(=O)c1ccccc1CO2`, the ED50 with Mus musculus is 12.7 mg/kg; with Rattus norvegicus [2], 14.7 mg/kg.

As to `CCCCCOC(=O)Cc1ccc2c(c1)C(=O)c1ccccc1CO2`, the ED50 with Mus musculus is greater than 50 mg/kg; in the data set with Rattus norvegicus [2] it was 2.9 mg/kg. In the case of `O=C(Cc1ccc2c(c1)C(=O)c1ccccc1CO2)OCc1ccccc1`, the ED50 in the data set with Rattus norvegicus [2] is greater than 50 mg/kg. Consider `O=C(O)Cc1cc(Cl)c2c(c1)C(=O)c1ccccc1CO2`, for which the ED50 in the data set on Rattus norvegicus [2] was greater than 50 mg/kg. In the case of `O=C(O)Cc1ccc2c(c1)C(=O)c1cccc(Cl)c1CO2`, the median effective dose (ED50) was greater than 50 mg/kg in the data set on Mus musculus and less than 50 mg/kg in the data set with Rattus norvegicus [2].

In the case of `O=C(O)Cc1ccc2c(c1)C(=O)c1cc(F)ccc1CO2`, in the data set on Rattus norvegicus [2], the ED50 turned out to be 356 mg/kg. In the case of `O=C(O)Cc1ccc2c(c1)C(=O)c1cc(C(F)(F)F)ccc1CO2`, the ED50 in the data set on Rattus norvegicus [2] is greater than 50 mg/kg. On to `Cc1cccc2c1C(=O)c1cc(CC(=O)O)ccc1OC2`, for which the ED50 in the data set on Rattus norvegicus [2] was greater than 50 mg/kg. With `OCCc1ccc2c(c1)C(O)c1ccccc1CO2` (centres undefined), the 50% effective dose (ED50) with Rattus norvegicus [2] was greater than 200 mg/kg. On the same count and under the same terms, as for `COC(=O)Cc1ccc2c(c1)C(O)c1ccccc1CO2` (centres undefined), the figure is greater than 200 mg/kg; as for `COC(=O)Cc1ccc2c(c1)C(OC)c1ccccc1CO2` (centres undefined), greater than 200 mg/kg.

For `COc1ccc2c(c1)c(CC(=O)O)c(C)n2C(=O)c1ccc(Cl)cc1` [INDOMETHACIN], the figures for the ED50 in the data set on Rattus norvegicus [3], in the data set with Rattus norvegicus [5] and with Mus musculus were 0.47 mg/kg, 0.27 mg/kg and 0.7 mg/kg, respectively. In addition, the TD50 in data set [4] was found to be 1.8 mg/kg. Moreover, the values for the selectivity ratio in data set [6] and in data set [7] were 3.8 and 6.7, respectively. For the compound `O=C(O)Cc1ccc2c(c1)C(=O)c1ccccc1CO2` [ISOXEPAC], the ED50 turned out to be 2.1 mg/kg with Rattus norvegicus [3], 1.06 mg/kg in the data set on Rattus norvegicus [5] and 7.57 mg/kg in the data set on Mus musculus. Further, in data set [4], the TD50 turned out to be 82.5 mg/kg. For the same compound, the selectivity ratio in data set [6] amounted to 39; in data set [7], 78.
